This note sets out measurements from ChEMBL document CHEMBL4823277, “Novel chalcone-conjugated, multi-flexible end-group coumarin thiazole hybrids as potential antibacterial repressors against methicillin-resistant Staphylococcus aureus” (Eur J Med Chem, 2021).

The structures appear in SMILES notation. In brackets after ≈: the same amount, converted by molar mass. Activity calls are given as the source filed them. The rule behind the calls is not given here.

Data set [1] concerns Staphylococcus aureus. The data set can be described thus: Antibacterial activity against methicillin-resistant Staphylococcus aureus N315 by microbroth dilution method. The class given is functional. In a few lines: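 Minimum inhibitory concentration against MRSA N315 determined by micro broth dilution in microdilution plates.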
In general terms: In broth dilution the organism is exposed to a series of concentrations in liquid medium.

Data set [2] relates to Staphylococcus aureus. The data set can be described thus: Antibacterial activity against Staphylococcus aureus by microbroth dilution method. The class given is functional.
The subject of data set [3] is Enterococcus faecalis. Briefly: Antibacterial activity against Enterococcus faecalis by microbroth dilution method. The class given is functional.
Data set [4] relates to Staphylococcus aureus. The data set can be described thus: Potentiation of (Z)-4-((bis(2-hydroxyethyl)amino)methyl)-7-((1-(4-methoxyphenyl)-3-oxo-3-(thiazol-2-yl)prop-1-en-2-yl)oxy)-2H-chromen-2-one-induced antibacterial activity against methicillin resistant Staphylococcus aureus N315 assessed as (Z)-4-((bis(2-hydroxyethyl)amino)methyl)-7-((1-(4-methoxyphenyl)-3-oxo-3-(thiazol-2-yl)prop-1-en-2-yl)oxy)-2H-chromen-2-one MIC. The class given is functional.

The test system of data set [5] is Klebsiella pneumoniae. The data set can be described thus: Antibacterial activity against Klebsiella pneumonia by microbroth dilution method. The class given is functional.
The test system of data set [6] is Escherichia coli. Briefly: Antibacterial activity against Escherichia coli ATCC 25922 by microbroth dilution method. The class given is functional.
Data set [7] deals with Escherichia coli. Briefly: Potentiation of (Z)-4-((bis(2-hydroxyethyl)amino)methyl)-7-((1-(4-methoxyphenyl)-3-oxo-3-(thiazol-2-yl)prop-1-en-2-yl)oxy)-2H-chromen-2-one-induced antibacterial activity against Escherichia coli assessed as (Z)-4-((bis(2-hydroxyethyl)amino)methyl)-7-((1-(4-methoxyphenyl)-3-oxo-3-(thiazol-2-yl)prop-1-en-2-yl)oxy)-2H-chromen-2-one MIC. The class given is functional.

Data set [8] concerns Staphylococcus aureus. The data set can be described thus: Antibacterial activity against Staphylococcus aureus ATCC 29213 by microbroth dilution method. The class given is functional.
In data set [9] the test system is Pseudomonas aeruginosa. The data set can be described thus: Antibacterial activity against Pseudomonas aeruginosa by microbroth dilution method. The class given is functional.
In data set [10] the test system is Pseudomonas aeruginosa. Briefly: Antibacterial activity against Pseudomonas aeruginosa ATCC 27853 by microbroth dilution method. The class given is functional.
Data set [11] concerns Enterococcus faecalis. Briefly: Potentiation of (Z)-4-((bis(2-hydroxyethyl)amino)methyl)-7-((1-(4-methoxyphenyl)-3-oxo-3-(thiazol-2-yl)prop-1-en-2-yl)oxy)-2H-chromen-2-one-induced antibacterial activity against Enterococcus faecalis assessed as (Z)-4-((bis(2-hydroxyethyl)amino)methyl)-7-((1-(4-methoxyphenyl)-3-oxo-3-(thiazol-2-yl)prop-1-en-2-yl)oxy)-2H-chromen-2-one MIC. The class given is functional.

In data set [12] the test system is Acinetobacter baumannii. Briefly: Antibacterial activity against Acinetobacter baumannii by microbroth dilution method. The class given is functional.
In data set [13] the test system is Staphylococcus aureus. Briefly: Antibacterial activity against Staphylococcus aureus ATCC 25923 by microbroth dilution method. The class given is functional.
Data set [14] relates to Klebsiella pneumoniae. The data set can be described thus: Potentiation of(Z)-4-((bis(2-hydroxyethyl)amino)methyl)-7-((1-(4-methoxyphenyl)-3-oxo-3-(thiazol-2-yl)prop-1-en-2-yl)oxy)-2H-chromen-2-one-induced antibacterial activity against Klebsiella pneumoniae assessed as (Z)-4-((bis(2-hydroxyethyl)amino)methyl)-7-((1-(4-methoxyphenyl)-3-oxo-3-(thiazol-2-yl)prop-1-en-2-yl)oxy)-2H-chromen-2-one MIC. The class given is functional.

The test system of data set [15] is Escherichia coli. Briefly: Antibacterial activity against Escherichia coli by microbroth dilution method. The class given is functional.
Data set [16] concerns Staphylococcus aureus. Briefly: Bactericidal activity against methicillin-resistant Staphylococcus aureus assessed as decrease in viable cells at 4 times MIC measured after 2 hrs by time kill assay. The class given is functional. In a few lines: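 Time-kill kinetics against MRSA at 4 × MIC. Viable cells were counted as CFU/mL over time, including the 2 h point.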
The test system of data set [17] is L02. The data set can be described thus: Cytotoxicity against human L02 cells assessed as effect on cell viability up to 500 ug/ml by MTT assay. The class given is cell-based. Conditions: dose <=500 µg/ml. In a few lines: (§1)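 MTT viability assay on human hepatocyte LO2 cells and RAW 264.7 cells. The test hybrid was applied over a rising concentration series up to 500. The read-out was the percentage of living cells.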
Background: Formazan colour is commonly taken as a measure of viable cells.

Data set [18] relates to DNA. The data set can be described thus: Binding affinity to methicillin-resistant Staphylococcus aureus DNA assessed as compound-DNA interaction causing DNA replication blockage by neutral red uptake assay. The class given is nucleic-acid assay.
Data set [19] deals with DNA. Briefly: Binding affinity to methicillin-resistant Staphylococcus aureus DNA assessed as decrease in absorption of compound-DNA complex by UV-vis spectroscopy. The class given is nucleic-acid assay.
Data set [20] relates to Klebsiella pneumoniae. Briefly: Potentiation of norfloxacin-induced antibacterial activity against Klebsiella pneumoniae assessed as norfloxacin MIC. The class given is functional.
For data set [21], the system named is Escherichia coli. The data set can be described thus: Potentiation of norfloxacin-induced antibacterial activity against Escherichia coli assessed as norfloxacin MIC. The class given is functional.
In data set [22] the test system is Klebsiella pneumoniae. The data set can be described thus: Additive antibacterial activity against Klebsiella pneumoniae assessed as fractional inhibitory concentration index in presence of norfloxacin. The class given is functional.
The test system of data set [23] is DNA. The data set can be described thus: Binding affinity to methicillin-resistant Staphylococcus aureus DNA assessed as maximum absorption peak at 260 nm by UV-vis spectroscopy. The class given is nucleic-acid assay.
In data set [24] the test system is Staphylococcus aureus. The data set can be described thus: Antibacterial activity against methicillin-resistant Staphylococcus aureus up to 50 ug/ml measured after 7 passages by resistance development assay. The class given is functional, organism-based. Conditions: dose microg/ml <=50.
For data set [25], the system named is Cell membrane. The data set can be described thus: Induction of membrane permeabilization in methicillin resistant Staphylococcus aureus at 12 times MIC measured after 60 mins by propidium iodide staining based fluorescence assay. A digest of the protocol: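 PI–DNA fluorescence intensity was followed over time up to and beyond 60 min, compared with an untreated control.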

The subject of data set [26] is Escherichia coli. Briefly: Additive antibacterial activity against Escherichia coli assessed as fractional inhibitory concentration index in presence of norfloxacin. The class given is functional.
In data set [27] the test system is Enterococcus faecalis. Briefly: Indifferent antibacterial activity against Enterococcus faecalis assessed as fractional inhibitory concentration index in presence of norfloxacin. The class given is functional.
The test system of data set [28] is Staphylococcus aureus. The data set can be described thus: Synergistic antibacterial activity against methicillin resistant Staphylococcus aureus N315 assessed as fractional inhibitory concentration index in presence of norfloxacin. The class given is functional.
Data set [29] relates to RAW264.7. The data set can be described thus: Cytotoxicity against mouse RAW264.7 cells assessed as effect on cell viability up to 500 ug/ml by MTT assay. The class given is cell-based. Conditions: dose <=500 µg/ml. A digest of the protocol:
as §1

Data set [30] concerns Enterococcus faecalis. Briefly: Potentiation of norfloxacin-induced antibacterial activity against Enterococcus faecalis assessed as norfloxacin MIC. The class given is functional.

Take `CCn1cc(C(=O)O)c(=O)c2cc(F)c(N3CCNCC3)cc21` [NORFLOXACIN]: the MIC (as a rule, the lowest concentration found to suppress growth) in [1] was 25 µM (≈ 7.98 µg/mL); in data set [2], 6 µM (≈ 1.92 µg/mL); in data set [3] it was 25 µM (≈ 7.98 µg/mL); in [4], 0.781 10^-3mM; in data set [5], 13 µM (≈ 4.15 µg/mL); in [6], 25 µM (≈ 7.98 µg/mL). The MIC in [7] is 0.781 10^-3mM; in data set [8] it was 6 µM (≈ 1.92 µg/mL); in data set [9] it was 25 µM (≈ 7.98 µg/mL); in data set [10], 3 µM (≈ 0.958 µg/mL); in [11], 0.781 10^-3mM; in [12], 25 µM (≈ 7.98 µg/mL). Also, the MIC in [13] was 3 µM (≈ 0.958 µg/mL); in data set [14], 0.203 10^-3mM; in [15], 50 µM (≈ 16 µg/mL).
For the compound `COc1ccc(/C=C(\Oc2ccc3c(CN(CCO)CCO)cc(=O)oc3c2)C(=O)c2nccs2)cc1`, the MIC in [1] is 4 µM (≈ 2.09 µg/mL); in data set [2], 61 µM (≈ 31.9 µg/mL); in data set [20], 0.953 10^-3mM; in data set [21] it was 0.234 10^-3mM; in [3] it was 61 µM (≈ 31.9 µg/mL); in data set [5] it was 61 µM (≈ 31.9 µg/mL). For the same compound, the minimum inhibitory concentration (MIC) in data set [6] is 244 µM (≈ 128 µg/mL); in data set [8], 122 µM (≈ 63.8 µg/mL); in data set [9], 122 µM (≈ 63.8 µg/mL); in [10], 244 µM (≈ 128 µg/mL); in data set [12], 244 µM (≈ 128 µg/mL); in data set [13], 122 µM (≈ 63.8 µg/mL). The MIC is 1.906 10^-3mM in data set [30] and 15 µM (≈ 7.84 µg/mL) in data set [15]. For the same compound, the values for the Activity in data set [16], in data set [17] and in data set [29] were less than 10 CFU/ml, “Non-Toxic” and “Non-Toxic”, respectively. Further, the outcome in data set [18], in data set [19], in data set [23], in data set [24] and in [25] was Active. The “fractional inhibitory concentration index (FICI)” value in data set [22] is 0.58; in data set [26], 0.51; in data set [27] it was 1.34; in data set [28] it was 0.45.
